Measurements from ChEMBL document CHEMBL3877292, “Synthesis and evaluation of novel hybrids β-carboline-4-thiazolidinones as potential antitumor and antiviral agents” (Eur J Med Chem, 2016).

What was measured:
[1] = Antiproliferative activity against human NCI/ADR-RES cells after 48 hrs by SRB assay; format: functional
How it was run: (§1)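 Cells grown in RPMI 1640 with 5% FBS, with penicillin/streptomycin in experimental cultures. Exposed in triplicate to 0.25, 2.5, 25 and 250 µg/mL in DMSO/RPMI for 48 h at 37 °C under 5% CO2. Plates were TCA-fixed before (T0) and after treatment, then stained with sulforhodamine B and read at 540 nm. GI50 was obtained by non-linear regression against untreated growth. Doxorubicin served as positive control.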

[2] = Antiproliferative activity against human OVCAR3 cells after 48 hrs by SRB assay; format: functional; settings: OVCAR-3, 48 h; how it was run: as §1
[3] = Antiproliferative activity against human MCF7 cells after 48 hrs by SRB assay; format: functional; settings: MCF7, 48 h; how it was run: as §1
Human alphaherpesvirus 1 = test: Antiviral activity against Herpes simplex type I KOS; format: functional; settings: Human alphaherpesvirus 1, KOS
[4] = Antiproliferative activity against human HT-29 cells after 48 hrs by SRB assay; format: functional; settings: HT-29, 48 h; how it was run: as §1
[5] = Antiproliferative activity against human U251 cells after 48 hrs by SRB assay; format: functional; settings: U-251, 48 h; how it was run: as §1
[6] = Cytotoxicity against African green monkey Vero cells after 48 hrs by SRB assay; format: toxicity, cell-based; settings: chlorocebus sabaeus
How it was run: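 Vero (ATCC CCL81) cells grown in DMEM with 10% FBS and gentamicin at 37°C, 5% CO2. Cells exposed in triplicate to 1000, 500, 100, 10, 1 and 0.1 µg/mL, with untreated cells as control. Viability read by sulforhodamine B colorimetry. CC50 is the concentration giving 50% cytotoxicity.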

[7] = Antiproliferative activity against human 786-0 cells after 48 hrs by SRB assay; format: functional; settings: 786-0, 48 h; how it was run: as §1
[8] = Antiproliferative activity against human NCI-H460 cells after 48 hrs by SRB assay; format: functional; settings: NCI-H460, 48 h; how it was run: as §1
[9] = Selectivity index, ratio of CC50 for Herpes simplex type I KOS infected African green monkey Vero cells to EC50 for Herpes simplex virus type 1 KOS; format: toxicity, cell-based; settings: Herpes simplex virus type 1 KOS infected Vero cells, read-out: Ratio CC50/EC50
How it was run: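 SI calculated as CC50/EC50. CC50 is the 50% cytotoxic concentration on Vero cells by sulforhodamine B, tested in triplicate from 0.1 to 1000 µg/mL. EC50 is the concentration protecting 50% of cells against HSV-1, with acyclovir as HSV-1 standard and drug-free cells as control.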

[10] = Antiproliferative activity against human PC3 cells after 48 hrs by SRB assay; format: functional; settings: PC-3, 48 h; how it was run: as §1
[11] = Antiproliferative activity against human UACC62 cells after 48 hrs by SRB assay; format: functional; settings: UACC-62, 48 h; how it was run: as §1

| Structure (SMILES) | GI50 [1] [µM] | GI50 [2] [µM] | GI50 [3] [µM] | EC50 (Human alphaherpesvirus 1) [µM] | GI50 [4] [µM] | GI50 [5] [µM] | CC50 at 48 h [6] [µM] | GI50 [7] [µM] | GI50 [8] [µM] | selectivity ratio [9] | GI50 [10] [µM] | GI50 [11] [µM] |
| --- | --- | --- | --- | --- | --- | --- | --- | --- | --- | --- | --- | --- |
| O=C(NN1C(=O)CSC1c1ccccc1)c1cc2c([nH]c3ccccc32)c(-c2ccccc2F)n1 (stereo unspecified) | > 100 | 0.73 | 63.1 | 30.3 | > 100 | 84.1 | 637 | > 100 | > 100 | 21 | – | – |
| O=C(NN1C(=O)CSC1c1ccccc1)c1cc2c([nH]c3ccccc32)c(-c2cccc([N+](=O)[O-])c2)n1 (stereo unspecified) | > 100 | 1.25 | > 100 | 2.02 | > 100 | > 100 | 1080 | > 100 | > 100 | 534 | – | – |
| O=C(NN1C(=O)CSC1c1ccccc1Cl)c1cc2c([nH]c3ccccc32)c(-c2ccccc2)n1 (stereo unspecified) | > 100 | > 100 | > 100 | – | > 100 | > 100 | – | > 100 | > 100 | – | > 100 | > 100 |
| O=C(NN1C(=O)CSC1c1cccs1)c1cc2c([nH]c3ccccc32)c(-c2ccccc2)n1 (stereo unspecified) | > 100 | > 100 | > 100 | – | > 100 | > 100 | – | > 100 | > 100 | – | > 100 | > 100 |
| COc1ccc(-c2nc(C(=O)N/N=C3/NC(=O)CS3)cc3c2[nH]c2ccccc23)cc1 | > 100 | 1.12 | 0.49 | – | 16.5 | – | – | 9.98 | 7.15 | – | – | – |
| CCN1C(=O)CS/C1=N\NC(=O)c1cc2c([nH]c3ccccc32)c(-c2ccccc2Cl)n1 | 0.25 | 3.97 | 6.84 | > 100 | 88.9 | 0.74 | 1400 | – | 4.12 | – | – | – |
| O=C1CS/C(=N\NC(=O)c2cc3c([nH]c4ccccc43)c(-c3ccccc3)n2)N1 | 28.1 | 9.88 | 11.4 | 102 | 19.5 | 15.8 | 2490 | 16.3 | 18.2 | 24.4 | – | – |
| CN(C)c1ccc(-c2nc(C(=O)N/N=C3\SCC(=O)N3c3ccccc3)cc3c2[nH]c2ccccc23)cc1 | 35.4 | > 100 | 15 | 50 | 38.1 | 12.5 | 817 | 3.97 | 17.9 | 16.4 | – | – |
| CCN1C(=O)CS/C1=N\NC(=O)c1cc2c([nH]c3ccccc32)c(-c2ccccc2)n1 | 8.89 | > 100 | 17.2 | – | > 100 | 0.46 | – | – | > 100 | – | – | – |
| CCN1C(=O)CS/C1=N\NC(=O)c1cc2c([nH]c3ccccc32)c(-c2ccccc2F)n1 | > 100 | > 100 | > 100 | > 100 | > 100 | > 100 | 2980 | > 100 | > 100 | – | – | – |
| CCN1C(=O)CS/C1=N\NC(=O)c1cc2c([nH]c3ccccc32)c(-c2ccc(N(C)C)cc2)n1 | 2.6 | 2.42 | 54.9 | 6.78 | 65.7 | 63.3 | 1650 | 6.61 | 59 | 243 | – | – |
| O=C1CS/C(=N\NC(=O)c2cc3c([nH]c4ccccc43)c(-c3cccc([N+](=O)[O-])c3)n2)N1 | 0.62 | > 100 | 40.1 | – | > 100 | – | – | 16.1 | > 100 | – | – | – |
| O=C(N/N=C1\SCC(=O)N1c1ccccc1)c1cc2c([nH]c3ccccc32)c(-c2ccccc2F)n1 | > 100 | > 100 | > 100 | > 100 | > 100 | > 100 | 339 | > 100 | > 100 | – | – | – |
| O=C1CS/C(=N\NC(=O)c2cc3c([nH]c4ccccc43)c(-c3ccccc3Cl)n2)N1 | > 100 | 0.01 | 1.42 | > 100 | 10.8 | – | 766 | 6.1 | 3.85 | – | – | – |
| CCN1C(=O)CS/C1=N\NC(=O)c1cc2c([nH]c3ccccc32)c(-c2cccc([N+](=O)[O-])c2)n1 | 3.27 | > 100 | > 100 | 86.5 | > 100 | > 100 | 1790 | > 100 | > 100 | 20.7 | – | – |
| CCN1C(=O)CS/C1=N\NC(=O)c1cc2c([nH]c3ccccc32)c(-c2ccc(OC)cc2)n1 | 12.2 | 6.52 | 6.52 | 26.6 | 9.62 | 1.95 | 1730 | – | 8.56 | 65.2 | – | – |
| O=C(N/N=C1\SCC(=O)N1c1ccccc1)c1cc2c([nH]c3ccccc32)c(-c2cccc([N+](=O)[O-])c2)n1 | 0.19 | 0.83 | 2.36 | 17.2 | 2.28 | 1.59 | 1170 | 1.53 | 3.91 | 67.8 | – | – |
| O=C(NN1C(=O)CSC1c1ccccc1)c1cc2c([nH]c3ccccc32)c(-c2ccccc2)n1 (stereo unspecified) | 18.4 | 1.58 | 19.1 | 2.15 | > 100 | 0.25 | 506 | > 100 | > 100 | 235 | 7.23 | 80.4 |
| O=C1CS/C(=N\NC(=O)c2cc3c([nH]c4ccccc43)c(-c3ccccc3F)n2)N1 | 66.4 | 12.3 | 11.9 | 19.6 | 32.4 | 9.57 | 1070 | 20.3 | 21.1 | 54.9 | – | – |
| O=C(N/N=C1\SCC(=O)N1c1ccccc1)c1cc2c([nH]c3ccccc32)c(-c2ccccc2)n1 | 3.13 | 17.5 | 28 | 78.9 | > 100 | 17.5 | 1480 | 13.6 | 37.2 | 18.8 | – | – |
| CN(C)c1ccc(-c2nc(C(=O)NN3C(=O)CSC3c3ccccc3)cc3c2[nH]c2ccccc23)cc1 (stereo unspecified) | 64.5 | > 100 | > 100 | 0.8 | > 100 | 64.5 | 467 | > 100 | > 100 | 592 | – | – |
